# About 40 (3%) of roughly 1,300 compounds were called active. Only a sample is shown. Potency and affinity values are given separately. A number with no mark means an inactive call. How the calls were made is not given here.
# Assay: growth inhibition of wild-type E. coli BW25113 pool, dose response, OD615 (AID 635);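 further: growth measured after 20 h with compound at 37 °C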
# Details: pooled mutant strains; at 100 µM (top of the series)
# Outline: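 Material: Keio BW25113 knockout pool, 1,275 strains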
row,SMILES,growth inhibition
1,COCCCN1C(=O)c2[nH]nc(-c3ccccc3O)c2C1c1ccc(Cl)cc1 (stereo not given),-4.43%
2,CCCCCC(=O)Nc1ccccc1N1CCN(c2ccccc2)CC1,1.48%
3,CCc1nc2sc3ccccc3c(=O)c2c(=O)n1Cc1ccco1,5.6%
4,CCCCOc1ccc(S(=O)(=O)N2CCCCCC2)cc1,3.61%
5,O=C(c1ccc(COc2ccc3c(c2)CCC3)o1)N1CCN(c2ccccc2)CC1,-0.73%
6,c1ccc2c(c1)CCN(c1nc3cc4c(cc3s1)OCCO4)C2,0.44%
7,Cc1ccc2c(c1)NC(=O)C(CC(=O)NCCCN1CCN(c3cc(Cl)ccc3C)CC1)O2 (stereo not given),1.34%
8,COc1ccc(-c2[nH]c(-c3cccc(OC)c3)nc2SCC(=O)NCc2ccco2)cc1,-2.87%
9,COc1ccc2[nH]c3c(=O)n(CCCCC(=O)NCCN4CCCC4)c(=S)[nH]c3c2c1,-2.44%
10,O=C(CSc1nnnn1C1CCCCC1)Nc1nc2c(s1)CCCC2,-0.43%
11,COCc1nnc(NC(=O)c2ccc(S(=O)(=O)N(C)C3CCCCC3)cc2)o1,0.24%
12,CC(C)(C)C(=O)Cn1c(=N)n(Cc2ccccc2)c2ccccc21,1.48%
13,N#Cc1c(N)oc(-c2ccc3c(c2)OCO3)c1-c1ccc2c(c1)OCO2,1.41%
14,COc1ccc(Cn2c(=O)sc3ccccc32)cc1,2.87%
15,O=C(Nc1nc(-c2ccccc2)cs1)c1cccs1,-1.94%
16,c1ccc(-c2oc3ncnc(NCCCn4ccnc4)c3c2-c2ccccc2)cc1,13.2%
17,Cc1cc(C)c(C#N)c(SCC(=O)OC2CCCCC2)n1,4.58%
18,COC(=O)c1[nH]c2cccc(OC)c2c1NC(=O)CN1CC2(C)CC1CC(C)(C)C2 (stereo not given),1.93%
19,CC(C)c1nnc(NC(=O)c2c(O)c3cccc4c3n(c2=O)CC4)s1,-11%
20,COC(=O)c1cccc(-n2nnnc2SCC(=O)Nc2nc3c(s2)CCCC3)c1,-0.44%
21,CCOc1ccc(S(=O)(=O)Nc2cccc(Cl)c2)cc1,12.8%
22,CCc1ccccc1N(C)C(=O)CCc1nc(-c2ccc(C)cc2)no1,-3.1%
23,c1ccc(CCN2CCN(c3ncnc4c3cnn4-c3ccccc3)CC2)cc1,6.43%
24,CCOC(=O)c1sc(NC(=O)CSc2n[nH]c(-c3ccccc3)n2)c(C#N)c1C,1.14%

row,SMILES,growth inhibition
1,CCn1cc(C(=O)Nc2nncs2)c(=O)c2cc(F)c(N3CCN(C(=O)c4ccco4)CC3)cc21,15.6%
2,O=S(=O)(N1CCCCC1)n1c(Cc2ccccc2)nc2ccccc21,2.59%
3,Cc1cccc(Nc2nc(NCc3ccco3)nc(N3CCOCC3)n2)c1,0.54%
4,CCN(CCCNC(=O)c1[nH]c(C)c(C(C)=O)c1C)c1cccc(C)c1,1.22%
5,COc1ccccc1-c1noc(CCC(=O)Nc2cccc(C(F)(F)F)c2)n1,9.08%
6,O=C(COc1ccccc1)Nc1nnc(-c2ccc(Cl)s2)o1,2.47%
7,Cc1ccc(-n2c(C)cc(C(=O)COC(=O)c3c(C)noc3C)c2C)cc1,-5.46%
8,CCn1cc(C(=O)NC2CCCCC2C)c(=O)c2ccc(C)nc21 (stereo not given),7.04%
9,Fc1ccc(Br)cc1C1C=C(c2ccc(Br)s2)Nc2ncnn21 (stereo not given),-4.11%
10,COc1ccc(C(=O)Nn2cnc3scc(-c4cccs4)c3c2=O)c(O)c1,0.89%
11,CN1/C(=C\C(=O)COc2ccc3c(c2)OCO3)C(C)(C)c2ccccc21,-6.25%
12,COc1ccc(Oc2cn[nH]c2-c2ccc(O)cc2O)cc1,-1.15%
13,Cc1ccc(Cl)cc1NC(=O)CC(O)(C(F)(F)F)C(F)(F)F,15.3%
14,CCOC(=O)c1nnn(-c2nonc2-n2cccc2)c1CN1CCC(C)CC1,3.87%
15,CCc1nc(N2CCCCC2)c2oc3ccccc3c2n1,-3.08%
16,CC1CCN(S(=O)(=O)c2cccc(C(=O)NCc3cccs3)c2)CC1,0.28%
17,Cc1ccccc1Cn1nc(C)c(NC(=O)c2noc3c2CCc2ccccc2-3)c1C,-4.26%
18,CCn1c(CNc2cccc(Cl)c2)nnc1SCC(=O)OC1CCCCC1,1.08%
19,Cc1cccc(S(=O)(=O)Nc2nc3ccccc3nc2NCc2ccco2)c1,2.5%
20,Cn1c(C(=O)N2CCc3ccccc3C2)cc2oc3ccccc3c21,-4.13%
21,CN(C1CCCCC1)S(=O)(=O)c1ccc(NC(=O)c2ccc(Br)o2)cc1,-1.39%
22,O=c1c2c(nc3n1CCCCC3)-c1ccccc1CC21CCCC1,-5.17%
23,O=c1c(-c2nc3ccccc3o2)c2oc3ccccc3n2c2ccccc12,-2.69%
24,Cc1ccc(C2C(S(C)(=O)=O)=C(O)C(=O)N2c2ccccc2)cc1 (stereo not given) (tested in a mixture with another compound),3.27%

row,SMILES,growth inhibition
1,Cc1ccc(C(c2nnnn2CCc2ccccc2)N2CCSCC2)cc1 (stereo not given),-0.97%
2,CCOc1cc(S(=O)(=O)N2CCN(Cc3ccccc3)CC2)ccc1Br,-3.26%
3,CN(Cc1ccccc1)C(=O)CSc1nc2ccccc2c(=O)n1Cc1ccco1,4.9%
4,CC(C)(C)n1nnnc1C(c1cccs1)N(Cc1ccccc1)Cc1cccnc1 (stereo not given),3.16%
5,O=c1n(Cc2ccccc2)c2cc(Cl)cnc2n1Cc1ccccc1,-2.48%
6,CC(=O)Nc1cccc(NC(=O)c2oc3ccccc3c2C)c1,2.78%
7,CCc1ccc2oc(=O)cc(CN(C)Cc3ccccc3)c2c1,0.54%
8,Cc1ccc(CN2C(=O)NC(=O)C3(Cc4c(nc5ccccn5c4=O)N4CCCCCC43)C2=O)cc1 (stereo not given),-2%
9,COc1ccc2nc(NC(=O)C3CCCN(S(=O)(=O)c4cccs4)C3)sc2c1 (stereo not given),-10.2%
10,CCOC(=O)C1CCN(C(c2cccnc2)c2c(NC(=O)c3ccco3)sc(C)c2C)CC1 (stereo not given),-3.15%
11,Cc1ccc(C(C(=O)NC2CCCC2)N(Cc2cccs2)C(=O)CNC(=O)c2cccs2)o1 (stereo not given),5.18%
12,CCOc1cc(S(=O)(=O)n2cc(-c3ccc(F)cc3)c(N)n2)cc(OCC)c1OCC,-3.17%
13,CCCCOn1c(C)c(C(=O)OCC)c2c3nonc3ccc21,2.87%
14,Cc1ccc2[nH]c(=O)c(C(c3nnnn3C3CCCC3)N(Cc3cccnc3)Cc3ccco3)cc2c1 (stereo not given),0.6%
15,COc1ccc(CN(C(=O)CN2C(=O)COc3ccccc32)C2CCCC2)c(OC)c1,6.95%
16,CC(C)C(c1nnnn1C1CCCC1)N1c2ccccc2CC1C (stereo not given),0.18%
17,Cc1cccc(Nc2nc(-c3ccccn3)cs2)n1,-0.44%
18,Cc1onc(-c2ccccc2)c1C(=O)Nc1nnc(N(C)Cc2ccccc2)s1,-4.99%
19,Cc1noc(NS(=O)(=O)c2ccc(NC(=O)COc3ccc(Cl)cc3Cl)cc2)c1C,2.59%
20,CC(C)OCCCNc1ncnc2c1[nH]c1ccccc12,0.81%
21,CCOC(=O)c1csc(Nc2nc3ccc(F)cc3s2)n1,-0.43%
22,CC(C)c1ccc(Nc2nc(NCc3ccco3)nc(N3CCOCC3)n2)cc1,-1.77%
23,CCn1cc(C(=O)O)c(=O)c2cc(OC)ccc21,-5.37%
24,Cc1cc(NC(=O)C2CCCCC2)nc2c1c(=O)oc1ccccc12,-2.5%

row,SMILES,growth inhibition
1,COc1ccc(C(C)(C)C)cc1NC(=O)Nc1ccc2c(c1)OCO2,2.22%
2,Cc1[nH]n2c(=O)c3c(nc2c1-c1ccc(Cl)cc1)CCC3,-1.19%
3,O=C(O)c1cc(Cl)c2ccccc2c1O,9.52%
4,Cc1ccc(-n2c(C)cc(C3N=C(N)Nc4nc5ccccc5n43)c2C)c(C)c1 (stereo not given),6.51%
5,Cn1c(-c2ccc3c(c2)OCO3)cnc1N,-1.76% (active)
6,COc1ccc(-c2[nH]ncc2Oc2ccccc2OC)c(O)c1,7.41%
7,CCOC(=O)c1ccc(NC(=O)CCc2nc(-c3ccccc3Cl)no2)cc1,-0.84%
8,CCOc1ccc(OCCSc2nnnn2C2CCCCC2)cc1,2.59%
9,CCOc1ccc(N(CC(=O)Nc2cccc(Cl)c2)S(=O)(=O)c2c(C)noc2C)cc1,2.36%
10,N#Cc1ccc(NC(=O)Nc2ccc(Cl)cc2)cc1,12.7%
11,Cc1nc2c(C(=O)NCc3ccc4c(c3)OCO4)c[nH]n2c(=O)c1Cc1ccccc1F,0.56%
12,CCn1nc(-c2ccccc2)nc2c(=O)n(C)c(=O)nc1-2,1.94%
13,Cc1ccc(SC/C(O)=C(\C#N)c2nc3ccccc3s2)cc1,0.79%
14,COc1ccc(OCC(O)Cn2c(=N)n(Cc3ccccc3)c3ccccc32)cc1 (stereo not given),12.8%
15,CC(C)(C)OC(=O)N1CCC[C@H]1c1nnc(SCc2ccc(Cl)cc2Cl)o1,6.74%
16,CCOC(=O)c1c(-c2ccccc2)nnn1-c1nc(OCC)nc(N2CCCCC2)n1,0.78%
17,CCCCn1nc(NC(=O)c2cccs2)c2cc3ccccc3nc21,-3.62%
18,CCOC(=O)c1ccc(N2C(=O)c3n[nH]c(C)c3C2c2ccc(OC)cc2OC)cc1 (stereo not given),-0.55%
19,CCOC(=O)c1cn(CC)c2cc(N3CCOCC3)c(F)cc2c1=O,3.52%
20,CC1CCN(S(=O)(=O)c2ccc(Cl)cc2Br)CC1,7.88%
21,COc1cc2cc(C(c3nnnn3C3CCCCC3)N(C)C3CCCCC3)c(=O)[nH]c2cc1OC (stereo not given),-2.92%
22,CC(=O)c1c(O)cc(C)n(Nc2nc(C)cc(C)n2)c1=O,-5.46%
23,Clc1ccc(Cl)c(-c2nn3c(COc4ccccc4)nnc3s2)c1,2.46%
